The source of these data is paper PMC8179362 (Chemical Science, 2021).

For data set [1], the system named is Enterobacter spp. (42713), IMP. Nature of the data set: Imipenem MIC, broth microdilution, clinical isolate. The conditions noted are these: for MIC of imipenem (IMI) + MMTZ: Enterobacter spp. (42713), IMP, MMTZ at constant 100 mg/L. It is filed as cell-based. Put shortly: (§1)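 Clinical Enterobacterales isolates producing MBLs. Carbapenem MIC was determined for the carbapenem alone and in the presence of test compound, and the shift in MIC was assessed. Imipenem was the carbapenem for most strains. Morganellaceae strains were tested with meropenem instead, because of their intrinsic reduced susceptibility to imipenem.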

For data set [2], the system named is K. aerogenes (6915), VIM-2. The data set is described as above. Format: cell-based. Particulars: MMTZ at constant 100 mg/L. Put shortly:
as §1

The nature of data set [3]: Chemical stability in PBS. It is filed as physicochemical. The conditions noted are these: PBS pH 7.2, 27 °C.
The next data set has as its system E. coli (8.68), NDM-1. Nature of the data set: Imipenem MIC, broth microdilution, clinical isolate. Particulars: for MIC of imipenem (IMI) + MMTZ: E. coli (8.68), NDM-1, MMTZ at constant 100 mg/L. Format: cell-based. Put shortly: as §1
Data set [4] has as its target E. coli cells expressing NDM-1 (Klebsiella pneumoniae, UniProt C7C422). Format: cell-based.
A further data set deals with NDM-1 (Klebsiella pneumoniae, UniProt C7C422). Nature of the data set: Imipenem hydrolysis by purified NDM-1, competitive inhibition model. It is filed as biochemical. Particulars: for Fold more active against NDM-1 than its enantiomer / Fold more potent NDM-1 inhibitor than L-BTZ-1: ratio of Ki values.
Data set [5] relates to K. pneumoniae (6907), VIM-2. Nature of the data set: Imipenem MIC, broth microdilution, clinical isolate. It is filed as cell-based. Particulars: MMTZ at constant 100 mg/L. Put shortly:
as §1

The subject of data set [6] is K. pneumoniae (5639), VIM-24. The data set is described as above. It is filed as cell-based. The conditions noted are these: MMTZ at constant 100 mg/L. The method, boiled down:
as §1

The test system of data set [7] is K. pneumoniae (1.37), NDM. The description is as above. Format: cell-based. The conditions noted are these: MMTZ at constant 100 mg/L. Put shortly: as §1
A further data set has as its target VIM-2 (Escherichia coli, UniProt Q5U7L7). Nature of the data set: Imipenem hydrolysis by purified VIM-2, competitive inhibition model. It is filed as biochemical.
Data set [8] has as its system clinical isolates producing MBLs. Nature of the data set: Antimicrobial susceptibility testing, statements on the whole panel. Particulars: MMTZ at constant 100 mg/L, Enterobacterales clinical isolates. Format: cell-based. Put shortly: as §1
The next data set concerns the target IMP-1 (Serratia marcescens, UniProt P52699). Nature of the data set: Imipenem hydrolysis by purified IMP-1, competitive inhibition model. Format: biochemical.
Another data set deals with HEK293. Nature of the data set: Cytotoxicity, MTT assay. It is filed as cell-based, human. The conditions noted are these: 260, 355 and 530 μM, 24 hs.
Data set [9] concerns K. pneumoniae (LC 82), IMP-13. Nature of the data set: Imipenem MIC, broth microdilution, clinical isolate. Format: cell-based. Particulars: MMTZ at constant 100 mg/L. Put shortly:
as §1

Data set [10] deals with P. mirabilis (UNC KPC 170), IMP. Nature of the data set: Carbapenem. Format: cell-based. Particulars: tested using meropenem (footnote a). The method, boiled down:
as §1

The next data set has as its system L929. Nature of the data set: Cytotoxicity, MTT assay. It is filed as cell-based, mouse. Particulars: 260, 355 and 530 μM, 24 hs.
Another data set concerns VERO. Nature of the data set: Cytotoxicity, MTT assay. Format: cell-based, African green monkey. Particulars: 260, 355 and 530 μM, 24 hs.

Chain of IMP-1 (P52699 19-246, looked up, species assumed): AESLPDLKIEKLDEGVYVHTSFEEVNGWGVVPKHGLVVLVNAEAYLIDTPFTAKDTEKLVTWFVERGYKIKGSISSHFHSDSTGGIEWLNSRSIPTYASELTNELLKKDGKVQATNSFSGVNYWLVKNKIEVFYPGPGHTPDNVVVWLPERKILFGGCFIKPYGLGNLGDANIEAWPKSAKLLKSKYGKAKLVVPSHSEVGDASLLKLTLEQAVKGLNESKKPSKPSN
Chain of NDM-1 (C7C422 29-270, looked up, species assumed): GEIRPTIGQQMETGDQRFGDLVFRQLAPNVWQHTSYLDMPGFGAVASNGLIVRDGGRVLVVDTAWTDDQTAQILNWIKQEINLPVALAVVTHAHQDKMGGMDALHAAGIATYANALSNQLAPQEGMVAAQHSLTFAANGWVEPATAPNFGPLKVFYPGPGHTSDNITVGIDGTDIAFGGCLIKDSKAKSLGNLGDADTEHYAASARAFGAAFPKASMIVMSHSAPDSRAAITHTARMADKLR
Chain of E. coli cells expressing NDM-1 (C7C422 29-270, looked up): as the sequence (C7C422 29-270, looked up, species assumed) above

As to `CCOC(=O)[C@@]1(CS)N[C@@H](C(=O)O)C(C)(C)S1` [D-anti-1b, (2R,4S)-2-(Ethoxycarbonyl)-2-(mercaptomethyl)-5,5-dimethylthiazolidine-4-carboxylic acid], the “MIC of imipenem (IMI) + MMTZ” value in data set [1] came out at 8 µg/mL; in [2], 2 µg/mL; in the data set with E. coli (8.68), NDM-1, 16 µg/mL; in data set [5] it was 1 µg/mL; in data set [6], 1 µg/mL; in data set [7], 8 µg/mL. Besides, the “Degradation in PBS by LCMS” value in data set [3] (6 h) was “did not hydrolyse to penicillamine and the main degradation product was the disulphide derivative”. In data set [3] (after 6 hours), the “Intact MMTZ remaining” value amounted to 88%. The molecule also came in with an IC50 in [4] of 210 ± 10 µM. Further, the Ki on NDM-1 came out at 3.1 ± 0.3 µM; on VIM-2, 0.9 ± 0.1 µM; on IMP-1, 0.93 ± 0.08 µM. The “Reduction in MIC values of imipenem” value in data set [8] is “up to 16 fold”.

On to `CCOC(=O)[C@]1(CS)N[C@H](C(=O)O)CS1` [L-anti-1a, (2S,4R)-2-(ethoxycarbonyl)-2-(mercaptomethyl)thiazolidine-4-carboxylic acid], for which the “MIC of imipenem (IMI) + MMTZ” value in [1] is 16 µg/mL; in data set [2], 4 µg/mL; in data set [5], 2 µg/mL; in data set [6], 8 µg/mL; in data set [7] it was 8 µg/mL; in [9], 0.5 µg/mL. The “Cytotoxicity (cell viability)” value in the data set with HEK293 was “more selectively toxic towards the HEK293 cell line”. The molecule further had an IC50 in data set [4] of 54 ± 4 µM. Further, the Ki is 5.2 ± 0.7 µM at NDM-1, 0.38 ± 0.05 µM on VIM-2 and 1 ± 0.2 µM at IMP-1.

For the molecule `CCOC(=O)[C@]1(CS)N[C@H](C(=O)O)C(C)(C)S1` [L-anti-1b, (2S,4R)-2-(Ethoxycarbonyl)-2-(mercaptomethyl)-5,5-dimethylthiazolidine-4-carboxylic acid], the “MIC of imipenem (IMI) + MMTZ” value in data set [1] was 8 µg/mL; in data set [2], 2 µg/mL; in the data set on E. coli (8.68), NDM-1, 16 µg/mL; in [5] it was 1 µg/mL; in [6] it was 4 µg/mL; in [7], 8 µg/mL. The molecule further yielded an IC50 in [4] of 160 ± 10 µM. In addition, the Ki on NDM-1 was determined as 0.44 ± 0.06 µM; at VIM-2 it was 0.75 ± 0.09 µM; on IMP-1, 0.46 ± 0.05 µM. Further, on NDM-1, the “Fold more active against NDM-1 than its enantiomer” value is reported as 7 fold. Further, the “Fold more potent NDM-1 inhibitor than L-BTZ-1” value at NDM-1 is reported as 12 fold.

Consider `CCOC(=O)[C@@]1(CS)N[C@H](C(=O)O)C(C)(C)S1` [L-syn-1b, (2R,4R)-2-(Ethoxycarbonyl)-2-(mercaptomethyl)-5,5-dimethylthiazolidine-4-carboxylic acid], for which the “MIC of imipenem (IMI) + MMTZ” value in [1] is 16 µg/mL; in [2], 4 µg/mL; in the data set with E. coli (8.68), NDM-1, 32 µg/mL; in data set [5] it was 4 µg/mL; in data set [6], 8 µg/mL; in data set [9], 1 µg/mL. This molecule also registered an IC50 in data set [4] of 230 ± 30 µM. Further, the Ki at NDM-1 was 8 ± 1 µM; at VIM-2, 3.6 ± 0.4 µM; at IMP-1, 6 ± 0.6 µM.

For the molecule `CCOC(=O)[C@]1(CS)N[C@@H](C(=O)O)C(C)(C)S1` [D-syn-1b, (2S,4S)-2-(Ethoxycarbonyl)-2-(mercaptomethyl)-5,5-dimethylthiazolidine-4-carboxylic acid], the “MIC of imipenem (IMI) + MMTZ” value in [1] stood at 8 µg/mL; in [2] it was 4 µg/mL; with E. coli (8.68), NDM-1, 32 µg/mL; in data set [5] it was 4 µg/mL; in [6], 8 µg/mL; in data set [7], 8 µg/mL. Besides, the “Fold more active against NDM-1 than its enantiomer” value at NDM-1 came out at 13 fold. Further, at NDM-1, the “Fold more potent NDM-1 inhibitor than L-BTZ-1” value is on record as 12 fold. The Ki was 1.9 ± 0.1 µM on VIM-2 and 2 ± 0.2 µM on IMP-1.

`C[C@@H](O)[C@H]1C(=O)N2C(C(=O)O)=C(SCCN=CN)C[C@H]12` [IMI, imipenem, reference compound]: the MIC in [1] (Enterobacter, read-out: MIC of imipenem (IMI) alone) was determined as 16 µg/mL; in the data set on E. coli (8.68), NDM-1 (Escherichia coli, read-out: MIC of imipenem (IMI) alone), 64 µg/mL. Moreover, the “MIC of carbapenem alone (column IMI)” value in [10] came to 16 µg/mL.

In the case of `CCOC(=O)[C@@]1(CS)N[C@@H](C(=O)O)CS1` [D-anti-1a, (2R,4S)-2-(ethoxycarbonyl)-2-(mercaptomethyl)thiazolidine-4-carboxylic acid], the “MIC of imipenem (IMI) + MMTZ” value came out at 8 µg/mL in data set [1]; 2 µg/mL in data set [2]; 16 µg/mL with E. coli (8.68), NDM-1; 2 µg/mL in data set [5]; 4 µg/mL in [6]; 8 µg/mL in data set [7]. The “Cytotoxicity (cell viability)” value with HEK293, in the data set on L929 and in the data set on VERO was “induced a decline in cell viability percentages in almost all conditions” in each case. Besides, the IC50 in data set [4] worked out at 64 ± 5 µM. Also, the Ki at NDM-1 came to 2.5 ± 0.5 µM; at VIM-2, 0.39 ± 0.04 µM; at IMP-1, 1.3 ± 0.1 µM.
